“And” between values parts separate entries of the source, which are not always exact repeats. Identical values can stand only once. Like-named read-outs stand apart in the source and are kept apart here. Blank lines part the entries; values can stand above or below the compound they belong to.
Assays:
[1] = cited from earlier work
[2] = tested on: human DIPG cell lines; settings: cited from earlier work
[3] = cited from earlier work; remark: listed apart in the source
[4] = cited from earlier work; remark: listed apart in the source
[5] = dog; cited from earlier work
[6] = tested on: high-grade gliomas; settings: in combination with bevacizumab, twelve patients; cited from earlier work
[7] = murine plasma; cited from earlier work
[8] = human plasma; cited from earlier work
[9] = design: species or system human
[10] = Clearance predicted for the mouse by body surface area scaling; settings: body surface area scaling from dog and rat
[11] = tested on: DIPG cultures; settings: cited from earlier work
[12] = Protein binding in murine plasma; assay type: in vitro ADME; settings: murine plasma compartment
[13] = IP and IV administration; cited from earlier work
[14] = tested on: refractory solid tumors; settings: 9 pediatric patients; cited from earlier work
[15] = cited from earlier work; remark: listed apart in the source
[16] = rat; cited from earlier work
[17] = tested on: P-gp; settings: cited from earlier work
[18] = Plasma and brain pharmacokinetics of panobinostat in CD-1 female mice; assay type: in vivo
How it was run: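 Single tail-vein dose of 15 mg/kg (3 mg/mL in PBS with 20% DMSO and 20% PEG-400) given to 12 mice, with 3 killed at each of 1, 2, 4 and 7 h. Heparinized plasma and brains frozen at −80 °C. LC–MS with internal standard, using 9-point 1–500 ng/mL calibration fitted by 1/x2 regression. Cmax taken as highest observed concentration, AUC1–7 by trapezoidal rule, and clearance from a […] model.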

[19] = intraperitoneal injection, single time-point 4 h
[20] = female, CD-1, mouse, brain, intravenous, 15 mg/kg
[21] = female, CD-1, mouse, brain, iv, 15 mg/kg
[22] = female, CD-1, mouse, brain/plasma, iv, 15 mg/kg
[23] = female, CD-1, mouse, plasma, intravenous, 15 mg/kg
[24] = female, CD-1, mouse, plasma, iv, 15 mg/kg

SMILES: Cc1nc(Nc2ncc(C(=O)Nc3c(C)cccc3Cl)s2)cc(N2CCN(CCO)CC2)n1 [dasatinib]
concentrations in the brain after inhibition of P-gp with everolimus [1]: increased concentrations

expected human brain nanomolar concentration ([9]; corresponding to 45.95 ng/g): approximately 142.2 nM
expected human brain concentration ([9]; pediatric Cmax 20.7 ng/mL x brain to plasma ratio 2.22): approximately 45.95 ng/g
clearance predicted in the mouse [10]: 918 mL/min/kg
drug unbound in plasma [12]: 40%
AUC1–7 for brain ([18]; 15 mg/kg IV, mice, trapezoidal rule, 1 h to 7 h): 250 ng·h/g
concentration at 1 h [18, 20]: 60.5 ng/g and 63.2 ng/mL and 181 nM
concentration at 2 h [18, 20]: 42.9 ± 5.4 ng/g
concentration at 4 h [18, 20]: 33.2 ± 6.1 ng/g
concentration at 7 h [18, 20]: 28.1 ng/g and 29.4 ng/mL and 84.1 nM
Cmax [18, 21]: 72.4 ng/g
Vd [18, 21]: 49.8 L/kg
Kp [18, 22]: 2.63
Kp at 1 h [18, 22]: 2.22
Kp at 2 h [18, 22]: 5.67
Kp at 4 h [18, 22]: 22.4
Kp at 7 h [18, 22]: 12.1
Vd [18, 23]: 53.8 L/kg
clearance [18, 23]: 967 mL/min/kg
concentration at 1 h [18, 23]: 27.3 ± 2.5 ng/mL
concentration at 2 h [18, 23]: 7.56 ± 1.8 ng/mL
concentration at 4 h [18, 23]: 1.48 ± 0.56 ng/mL
concentration at 7 h [18, 23]: 2.33 ± 1.18 ng/mL
AUC [18, 24]: 95 ng·h/mL
Cmax [18, 24]: 132 ng/mL
Vd [18, 24]: 140 L/kg
clearance [18, 24]: 1360 mL/min/kg
SMILES: Cc1[nH]c2ccccc2c1CCNCc1ccc(/C=C/C(=O)NO)cc1 [panobinostat, 2-hydroxypropanoic acid, compound with 2-(E)-Nhydroxy-3-[4-[[[2-(2-methyl-1H-indol-3-yl)ethyl]amino]methyl]phenyl]-2-propenamide]
IC50 ([2]; prior DIPG models): 28.3 nM
IC50 ([2]; range in human DIPG cell lines): 12.1 to 28.3 nM
BCS class [3]: Class II
permeability (BCS) [3]: high permeability
solubility (BCS) [3]: low solubility
brainstem concentration relative to cerebral cortex (times) [4]: more than 7
concentration in brainstem tumor tissue [4, 19]: 550 ± 51 nM
concentration in cerebral cortex [4, 19]: 70 ± 10 nM
volume of distribution [5]: 42 L/kg
median progression free survival (PFS) [6]: 4.3 months
patients achieving a partial response [6]: Three
patients with stable disease [6]: 6 patients
protein binding [7]: approximately 60%
protein binding [8]: 75–90%
DIPG cultures demonstrating sensitivity [11]: 12 of the 16
concentrations in xenograft, intestine, bladder, and heart tissue versus plasma [13]: higher concentrations
objective response [14]: No patient had an objective response
patients with stable disease [14]: 3 patients
tolerability [14]: acceptable tolerability
brain penetration in clinical reports [15]: minimal to no brain penetration
concentrations in the CSF ([15]; prior studies): negligible concentrations
volume of distribution [16]: 40.2 L/kg
P-gp substrate status [17]: substrate of P-gp

SMILES: COc1cc2c(Nc3ccc(Br)cc3F)ncnc2cc1OCC1CCN(C)CC1 [vandetanib]
concentrations in the brain after inhibition of P-gp with everolimus [1]: increased concentrations
